Measurements reported in PubChem BioAssay.
Activity calls are given as the source filed them.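 Rule for the calls, unless noted: active = inhibition above 20% together with a positive visual image hit; inconclusive = visual image hit but inhibition not above 20%; inactive = no visual image hit.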

Tests used:
[1] = inhibitors of TNFa-induced NFkB p65 translocation, primary screen, imaging, HUVEC, MLSMR starter and 10KST1 sets (AID 438); conditions: HUVEC TNFa-induced p65 nuclear translocation; cell count: measured here: nuclei count (cytotoxicity indicator), at 2.08 µM; inhibition: at 2 µM, stronger effect = higher value, 0% TNFa-plus-vehicle, 100% no-TNFa wells;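 note: compound added about 3h40 before a 20 min TNFalpha stimulation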;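 for inhibition: signal is the nuclear over cytoplasmic p65 intensity ratio per well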
[2] = inhibitors of mutant huntingtin aggregation, primary screen, imaging, exon1htt(103Q)mCFP cells, high-content imaging (AID 483;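 active = visual image review flags a hit and inhibition of aggregation exceeds 20%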;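 note: compound exposure lasted 3 days before fixation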;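 for nuclei count: percent of the per-plate median nuclei count of sample wells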); conditions: exon1htt(103Q)mCFP cell line, aggregate imaging, at 2 µM; inhibition of aggregation: stronger effect = higher value; nuclei count: measured here: cell count, toxicity
[3] = inhibitors of E-selectin induction by TNFa, primary screen, imaging, HUVEC, immunofluorescence, MLSMR starter and 10KST1 sets (AID 487;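 active = visually confirmed hit in the image check and inhibition above 20%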;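 for inhibition: signal is fraction of cell area covered by stained E-selectin grains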;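 for nuclei count: 100% = median nuclei count of all wells on the same plate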); conditions: HUVEC TNFalpha-induced E-selectin immunofluorescence imaging, at 2 µM; inhibition: stronger effect = higher value; nuclei count: measured here: cell number, toxicity
[4] = molecular target: Voltage-gated potassium channel subunit beta-2 (Rattus norvegicus) (UniProt P62483); assay: KvBeta enzyme negative modulators, primary screen, biochemical, NADPH fluorescence (AID 622;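 active = fluorescence slope higher than the sample average by over 3 SD, cut at about -0.22 in these data, passing the limit was not always enough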;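 note: slope of raw intensity against log time taken from 70 to 1610 s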); conditions: recombinant KvBeta, 4-cyanobenzaldehyde reduction, at 10 µM, stronger effect = higher value
[5] = molecular target: Voltage-gated potassium channel subunit beta-2 (Rattus norvegicus) (UniProt P62483); assay: KvBeta positive modulators, primary screen, biochemical, NADPH fluorescence (AID 623;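 active = NADPH fluorescence slope more negative than the mean of all samples by about 3 SD, 99.7% confidence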;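 note: fluorescence intensity change per second fitted from 20 to 320 s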); conditions: Recombinant KvBeta, NADPH fluorescence decrease slope, 10 min; at 10 µM; stronger effect = lower value
[6] = molecular target: Alpha-2C adrenergic receptor (Homo sapiens) (UniProt P18825); assay: modulators of alpha2C/GIRK thallium flux, primary screen, cell-based, HEK293 alpha2C/GIRK1/2 (AID 624;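 active = fluorescence slope after compound addition differing from the mean of all screened samples at 99.7% confidence, in either direction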;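 note: slope of fluorescence ratio to pre-addition baseline per second over 15 to 24 s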); conditions: thallium flux BTC fluorescence, at 10 µM, actives lie on both sides
[7] = inhibitors of larval lipid processing in zebrafish, primary screen, whole organism, PED6 fluorescence, gall bladder and intestine (AID 686;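 active = a full or partial loss of lipid-probe fluorescence in the fish gall bladder, intestine or both, judged by eye; inactive = no fluorescence loss, or compound toxic to the fish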;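 note: larvae 5 to 7 days old with five fish per well; signal comes from phospholipase A2 cleavage of quenched PED6 carried via bile; overnight exposure to compound and PED6 before scoring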); conditions: Zebrafish larvae PED6 lipid processing, fluorescence scoring; screened at 20 µM (by protocol)
Summary of the method: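 Test system – live zebrafish larvae aged 5-7 days, whole organism · Buffer or medium – E3 fish medium · Reagent – quenched phospholipase substrate PED6, 100 nM final, ingested by larvae · Doses – 20 µM single dose · Incubation – overnight compound and PED6 incubation · Technique – visual fluorescence microscopy scoring of gall bladder, gut · Read-out basis – visual per-well fluorescence inhibition score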

[8] = inhibitors of Sendai virus-induced IRF3 signaling, primary screen, TLR/RLR signaling modifier project, cell-based, Sendai virus stimulus, luciferase, 10K MLSCN set (AID 602276;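 active = inhibition at or above 50% at 10 µM; inactive = inhibition below 50%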;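 note: firefly luciferase from ISG56 promoter only with Renilla not read in this screen; 0% = Sendai virus plus DMSO and 100% = medium plus DMSO without virus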); conditions: HEK293 RL24 IRF3 luciferase reporter, at 10 µM, stronger effect = higher value
[9] = inhibitors of poly I:C-induced TLR3 signaling, primary screen, cell-based, poly I:C stimulus, luciferase, 10K MLSCN set (AID 602277;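 active = inhibition of the reporter signal at or above 50%; inactive = inhibition below 50%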); conditions: HEK293-TLR3 RL24 IRF3 luciferase reporter, at 10 µM, stronger effect = higher value

Voltage-gated potassium channel subunit beta-2 (Rattus norvegicus), sequence (P62483 whole entry, looked up): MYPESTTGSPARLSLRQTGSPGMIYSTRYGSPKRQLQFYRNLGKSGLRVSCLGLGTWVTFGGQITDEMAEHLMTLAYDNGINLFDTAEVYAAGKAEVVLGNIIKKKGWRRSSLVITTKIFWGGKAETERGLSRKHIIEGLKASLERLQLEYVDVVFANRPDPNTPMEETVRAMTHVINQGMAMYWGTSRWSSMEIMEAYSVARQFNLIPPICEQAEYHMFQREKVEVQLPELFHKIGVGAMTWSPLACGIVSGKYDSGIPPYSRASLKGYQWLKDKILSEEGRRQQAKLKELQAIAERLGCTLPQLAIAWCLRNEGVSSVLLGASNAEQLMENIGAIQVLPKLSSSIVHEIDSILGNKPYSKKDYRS
Alpha-2C adrenergic receptor (Homo sapiens), sequence (P18825 whole entry, looked up): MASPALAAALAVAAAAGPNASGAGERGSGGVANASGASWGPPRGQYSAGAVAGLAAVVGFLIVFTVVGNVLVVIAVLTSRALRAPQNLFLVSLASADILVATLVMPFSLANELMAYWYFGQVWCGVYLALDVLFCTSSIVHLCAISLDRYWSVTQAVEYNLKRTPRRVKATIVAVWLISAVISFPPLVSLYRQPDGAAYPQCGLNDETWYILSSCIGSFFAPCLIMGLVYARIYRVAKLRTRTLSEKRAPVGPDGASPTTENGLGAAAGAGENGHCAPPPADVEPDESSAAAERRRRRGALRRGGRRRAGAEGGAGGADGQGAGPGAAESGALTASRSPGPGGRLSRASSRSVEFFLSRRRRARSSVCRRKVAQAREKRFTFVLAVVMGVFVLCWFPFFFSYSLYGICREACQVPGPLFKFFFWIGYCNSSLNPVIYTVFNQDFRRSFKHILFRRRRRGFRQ

SMILES	cell count [1]	inhibition [1]	inhibition of aggregation [2]	nuclei count [2] [%]	inhibition [3]	nuclei count [3] [%]	fluorescence slope [4]	NADPH fluorescence slope [5]	slope [6]	outcome [7]	inhibition [8]	inhibition [9]
Cc1nc2cc(NC(=O)N3c4ccccc4CC3C)ccc2o1 (stereo not drawn)	574	-2.2% (inactive)	7.4% (inactive)	56.2	-10.4% (inactive)	96.8	-0.394 (inactive)	-5.4e-05 (inactive)	0.00476 (inactive)	inactive	1.7% (inactive)	-4% (inactive)
CCCNC(=O)c1cc(S(=O)(=O)N2CCc3ccccc32)ccc1F	503	-17.2% (inactive)	14.3% (inactive)	74.6	-32.7% (inactive)	104	-0.412 (inactive)	-7.4e-05 (inactive)	0.00573 (inactive)	inactive	8.07% (inactive)	0.176% (inactive)
CCOC(=O)c1cc(CC)sc1NC(=O)COC	324	-6% (inactive)	-9.4% (inactive)	86.3	34% (inactive)	80	-0.321 (inactive)	-7.5e-06 (inactive)	0.00509 (inactive)	inactive	2.16% (inactive)	4.15% (inactive)
CCOC(=O)CC(=O)CSc1nc(-c2cccnc2)ccc1C#N	908	11.4% (inactive)	-23.5% (inactive)	87.2	-90.5% (inactive)	128	-0.0463 (active)	-1.8e-05 (inactive)	0.013 (active)	inactive	-15.8% (inactive)	-33.1% (inactive)
COc1ccc(NC(=O)CSc2ccccn2)cc1OC	554	-42.2% (inactive)	5.1% (inactive)	107	10.4% (inactive)	88.2	-0.384 (inactive)	-1.5e-05 (inactive)	0.00501 (inactive)	inactive	-19.5% (inactive)	-27.7% (inactive)
COc1ccc(C(=O)CSc2nnc(-c3ccc(C)cc3)o2)cc1	419	11.2% (inactive)	-14.9% (inactive)	109	-69.4% (inactive)	112	-0.371 (inactive)	-1.3e-05 (inactive)	0.00862 (inactive)	inactive	-16.3% (inactive)	-18.5% (inactive)
O=C(NCCCN1CCOCC1)c1cc(-c2ccc(Cl)cc2)on1	264	-1.8% (inactive)	-1.6% (inactive)	102	-8.4% (inactive)	113	-0.294 (inactive)	1.2e-05 (inactive)	0.00493 (inactive)	inactive	6.84% (inactive)	-3.16% (inactive)
Cc1cc(C)nc(SCc2ccc3nonc3c2)n1	634	-4.3% (inactive)	-20.5% (inactive)	114	12.3% (inactive)	97.4	-0.282 (inactive)	-1.3e-05 (inactive)	0.00664 (inactive)	inactive; toxic	8.18% (inactive)	10.6% (inactive)
O=C(O)CCc1ccc(-c2ccc(F)cc2)n1CCC(=O)O	422	1.8% (inactive)	-12.9% (inactive)	118	-140% (inactive)	120	-0.427 (inactive)	-5.7e-05 (inactive)	0.00497 (inactive)	inactive; toxic	15.3% (inactive)	19.9% (inactive)
N#Cc1c(N)oc(-c2cccs2)c1-c1cccs1	508	2.6% (inactive)	-9.8% (inactive)	93.1	-29.4% (inactive)	120	-0.306 (inactive)	-3e-05 (inactive)	0.00454 (inactive)	inactive	-45.9% (inactive)	50.6% (active)
CC(=O)c1cccc(NC(=O)NCc2ccco2)c1	385	0.8% (inactive)	-4.5% (inactive)	74.6	-43.8% (inactive)	79.8	-0.386 (inactive)	6.8e-06 (inactive)	0.00558 (inactive)	inactive	-3.74% (inactive)	-37.3% (inactive)
Cc1cc(C)n(C(C)n2nc(C)cc2C)n1	367	4.3% (inactive)	-9.9% (inactive)	110	-37% (inactive)	68	-0.364 (inactive)	-6.5e-05 (inactive)	0.00585 (inactive)	inactive	11.8% (inactive)	12.7% (inactive)
CC(C)(C)NC(=O)CN(Cc1cccs1)C(=O)c1csnn1	570	12.9% (inactive)	34.6% (active)	85	20.6% (inactive)	89.9	-0.431 (inactive)	-4.2e-05 (inactive)	0.00455 (inactive)	inactive	11.9% (inactive)	16.1% (inactive)
CCOC(=O)c1ccccc1NC1CC(=O)N(c2ccccc2C)C1=O (stereo not drawn)	242	6.7% (inactive)	12.6% (inactive)	97.9	8.6% (inactive)	94.8	-0.262 (inactive)	9.8e-06 (inactive)	0.00569 (inactive)	inactive	-4.41% (inactive)	-8.61% (inactive)
